Results reported in ChEMBL document CHEMBL2407068, “Tropolones as lead-like natural products: the development of potent and selective histone deacetylase inhibitors” (ACS Med Chem Lett, 2013).

Tests used:
[1] = Cytotoxicity against HDF after 72 hrs by MTS assay; settings: human, HDF cells
[2] = test system: HCT-116; experiment: Cytotoxicity against human HCT116 cells after 72 hrs by MTS assay; assay type: functional; settings: HCT-116, 72 h
[3] = test system: Jurkat; experiment: Cytotoxicity against human Jurkat cells after 72 hrs by MTS assay; assay type: functional
[4] = molecular target: T1, Protein deacetylase HDAC6 (Homo sapiens, UniProt Q9UBN7); experiment: Inhibition of human recombinant HDAC6 by Michaelis-Menten equation analysis
T1 sequence (Q9UBN7 whole entry): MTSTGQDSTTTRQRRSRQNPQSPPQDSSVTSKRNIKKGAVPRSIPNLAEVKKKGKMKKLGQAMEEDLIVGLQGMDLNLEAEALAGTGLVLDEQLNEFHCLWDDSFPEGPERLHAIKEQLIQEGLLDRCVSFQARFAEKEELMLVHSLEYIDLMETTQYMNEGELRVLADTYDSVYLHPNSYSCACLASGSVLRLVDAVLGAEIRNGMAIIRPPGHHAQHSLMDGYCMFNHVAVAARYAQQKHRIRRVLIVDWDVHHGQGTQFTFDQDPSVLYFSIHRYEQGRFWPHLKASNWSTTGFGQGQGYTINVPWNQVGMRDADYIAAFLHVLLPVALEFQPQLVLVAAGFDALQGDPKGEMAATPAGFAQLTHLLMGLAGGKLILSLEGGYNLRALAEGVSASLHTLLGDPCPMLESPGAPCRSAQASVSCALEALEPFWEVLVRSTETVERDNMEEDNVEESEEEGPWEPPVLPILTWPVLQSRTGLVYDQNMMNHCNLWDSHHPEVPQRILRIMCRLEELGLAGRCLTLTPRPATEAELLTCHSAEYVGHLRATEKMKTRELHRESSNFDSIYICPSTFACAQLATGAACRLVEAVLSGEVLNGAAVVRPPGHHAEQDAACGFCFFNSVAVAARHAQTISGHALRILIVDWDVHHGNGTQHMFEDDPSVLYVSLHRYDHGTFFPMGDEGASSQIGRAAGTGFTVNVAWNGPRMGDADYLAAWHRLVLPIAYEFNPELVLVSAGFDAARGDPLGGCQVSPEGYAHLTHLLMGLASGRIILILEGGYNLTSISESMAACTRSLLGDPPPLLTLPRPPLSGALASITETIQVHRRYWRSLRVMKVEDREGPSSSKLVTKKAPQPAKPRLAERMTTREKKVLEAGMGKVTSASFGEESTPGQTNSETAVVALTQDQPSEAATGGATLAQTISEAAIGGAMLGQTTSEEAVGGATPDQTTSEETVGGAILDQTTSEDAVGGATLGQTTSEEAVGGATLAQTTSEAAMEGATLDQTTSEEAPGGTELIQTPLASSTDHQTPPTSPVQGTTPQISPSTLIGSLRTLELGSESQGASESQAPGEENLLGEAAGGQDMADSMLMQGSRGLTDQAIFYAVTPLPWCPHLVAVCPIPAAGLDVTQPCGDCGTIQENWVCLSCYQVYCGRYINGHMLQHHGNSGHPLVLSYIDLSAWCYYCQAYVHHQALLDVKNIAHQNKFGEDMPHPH

[5] = molecular target: Histone deacetylase 5 (Homo sapiens, UniProt Q9UQL6); experiment: Inhibition of human recombinant HDAC5 by Michaelis-Menten equation analysis
[6] = molecular target: Histone deacetylase 4 (Homo sapiens, UniProt P56524); experiment: Inhibition of human recombinant HDAC4 by Michaelis-Menten equation analysis
[7] = test system: BXPC-3; experiment: Cytotoxicity against human BxPC3 cells after 72 hrs by MTS assay; assay type: functional; settings: BXPC-3, 72 h
[8] = molecular target: Histone deacetylase 1 (Homo sapiens, UniProt Q13547); experiment: Inhibition of human recombinant HDAC1 by Michaelis-Menten equation analysis
[9] = molecular target: T2, Histone deacetylase 8 (Homo sapiens, UniProt Q9BY41); experiment: Inhibition of human recombinant HDAC8 by Michaelis-Menten equation analysis
T2 sequence (Q9BY41 whole entry): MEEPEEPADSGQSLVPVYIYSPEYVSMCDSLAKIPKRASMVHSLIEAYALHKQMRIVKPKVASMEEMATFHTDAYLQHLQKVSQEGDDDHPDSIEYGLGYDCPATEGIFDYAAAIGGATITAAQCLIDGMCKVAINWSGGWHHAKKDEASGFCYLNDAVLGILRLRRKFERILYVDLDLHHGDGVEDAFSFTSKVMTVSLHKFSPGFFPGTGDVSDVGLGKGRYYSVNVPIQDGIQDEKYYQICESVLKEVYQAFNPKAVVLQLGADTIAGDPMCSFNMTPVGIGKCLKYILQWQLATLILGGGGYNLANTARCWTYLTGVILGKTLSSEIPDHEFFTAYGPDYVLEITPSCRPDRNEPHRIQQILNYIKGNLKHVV

[10] = test system: Liver; experiment: Half life in mouse liver microsomes assessed as gluconoride formation at 0.4 ug/mL by HPLC-MS analysis in presence of UDPGA; assay type: ADME, Microsome
In short: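 Mouse liver microsome incubation run for phase II conjugation, with UDPGA added. Half-life was determined, and the glucuronide conjugate was detected by mass spectrometry.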

[11] = molecular target: Histone deacetylase 2 (Homo sapiens, UniProt Q92769); experiment: Inhibition of human recombinant HDAC2 by Michaelis-Menten equation analysis
[12] = test system: HuT78; experiment: Cytotoxicity against human HUT78 cells after 72 hrs by MTS assay; assay type: functional; settings: HuT78, 72 h
[13] = species: Homo sapiens; experiment: Selectivity ratio of Ki for human recombinant HDAC4 to Ki for human recombinant HDAC2
[14] = species: Homo sapiens; experiment: Selectivity ratio of Ki for human recombinant HDAC6 to Ki for human recombinant HDAC2
[15] = species: Homo sapiens; experiment: Selectivity ratio of Ki for human recombinant HDAC8 to Ki for human recombinant HDAC2
[16] = species: Homo sapiens; experiment: Selectivity ratio of Ki for human recombinant HDAC1 to Ki for human recombinant HDAC2
[17] = species: Homo sapiens; experiment: Selectivity ratio of Ki for human recombinant HDAC5 to Ki for human recombinant HDAC2
[18] = molecular target: T2, Histone deacetylase 8; experiment: Competitive inhibition of human recombinant HDAC8 by Michaelis-Menten equation analysis
[19] = Half life in mouse liver microsomes at 0.4 ug/mL by HPLC-MS analysis in presence of NADPH; assay type: ADME, Microsome

Sequence of Histone deacetylase 2 (Q92769 whole entry): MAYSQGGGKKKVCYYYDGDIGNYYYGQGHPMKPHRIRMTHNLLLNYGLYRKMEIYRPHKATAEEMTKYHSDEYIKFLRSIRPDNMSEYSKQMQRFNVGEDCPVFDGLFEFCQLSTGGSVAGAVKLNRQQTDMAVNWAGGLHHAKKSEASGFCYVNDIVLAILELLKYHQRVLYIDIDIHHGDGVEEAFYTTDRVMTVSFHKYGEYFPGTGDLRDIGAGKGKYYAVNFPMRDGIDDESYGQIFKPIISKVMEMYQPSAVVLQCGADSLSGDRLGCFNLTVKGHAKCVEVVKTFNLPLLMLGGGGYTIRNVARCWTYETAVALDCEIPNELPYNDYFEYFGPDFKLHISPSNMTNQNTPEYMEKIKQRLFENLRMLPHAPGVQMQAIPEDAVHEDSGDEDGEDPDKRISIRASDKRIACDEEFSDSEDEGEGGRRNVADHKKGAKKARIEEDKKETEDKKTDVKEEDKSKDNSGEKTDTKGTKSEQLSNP
Sequence of Histone deacetylase 5 (Q9UQL6 whole entry): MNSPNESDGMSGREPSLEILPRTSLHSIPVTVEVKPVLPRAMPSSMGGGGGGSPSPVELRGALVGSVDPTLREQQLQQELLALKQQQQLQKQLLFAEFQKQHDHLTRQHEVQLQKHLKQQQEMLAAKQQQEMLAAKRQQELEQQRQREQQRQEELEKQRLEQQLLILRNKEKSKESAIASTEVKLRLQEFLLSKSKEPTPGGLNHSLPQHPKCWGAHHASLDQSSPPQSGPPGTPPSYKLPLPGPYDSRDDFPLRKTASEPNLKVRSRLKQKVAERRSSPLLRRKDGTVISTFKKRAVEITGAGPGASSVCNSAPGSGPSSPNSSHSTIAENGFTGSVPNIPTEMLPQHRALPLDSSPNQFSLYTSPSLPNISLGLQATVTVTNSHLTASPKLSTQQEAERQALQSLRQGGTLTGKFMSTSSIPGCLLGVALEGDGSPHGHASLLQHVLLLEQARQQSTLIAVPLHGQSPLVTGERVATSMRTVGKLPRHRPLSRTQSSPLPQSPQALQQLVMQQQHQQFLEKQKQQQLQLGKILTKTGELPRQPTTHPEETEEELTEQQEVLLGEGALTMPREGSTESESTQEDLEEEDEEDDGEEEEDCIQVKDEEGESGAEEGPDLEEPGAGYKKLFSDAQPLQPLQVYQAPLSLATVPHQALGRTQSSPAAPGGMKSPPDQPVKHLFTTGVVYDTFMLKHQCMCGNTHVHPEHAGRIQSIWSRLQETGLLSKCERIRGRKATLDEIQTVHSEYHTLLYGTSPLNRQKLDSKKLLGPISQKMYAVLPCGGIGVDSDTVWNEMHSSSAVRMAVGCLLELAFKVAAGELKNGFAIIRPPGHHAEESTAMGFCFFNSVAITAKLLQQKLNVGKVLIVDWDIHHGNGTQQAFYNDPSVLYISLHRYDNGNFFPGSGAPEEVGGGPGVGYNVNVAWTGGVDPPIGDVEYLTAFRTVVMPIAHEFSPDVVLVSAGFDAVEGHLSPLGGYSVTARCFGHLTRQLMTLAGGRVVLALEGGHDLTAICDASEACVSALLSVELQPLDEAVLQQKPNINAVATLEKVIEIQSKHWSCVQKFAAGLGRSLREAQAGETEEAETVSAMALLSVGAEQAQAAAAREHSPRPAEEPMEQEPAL
Sequence of Histone deacetylase 4 (P56524 whole entry): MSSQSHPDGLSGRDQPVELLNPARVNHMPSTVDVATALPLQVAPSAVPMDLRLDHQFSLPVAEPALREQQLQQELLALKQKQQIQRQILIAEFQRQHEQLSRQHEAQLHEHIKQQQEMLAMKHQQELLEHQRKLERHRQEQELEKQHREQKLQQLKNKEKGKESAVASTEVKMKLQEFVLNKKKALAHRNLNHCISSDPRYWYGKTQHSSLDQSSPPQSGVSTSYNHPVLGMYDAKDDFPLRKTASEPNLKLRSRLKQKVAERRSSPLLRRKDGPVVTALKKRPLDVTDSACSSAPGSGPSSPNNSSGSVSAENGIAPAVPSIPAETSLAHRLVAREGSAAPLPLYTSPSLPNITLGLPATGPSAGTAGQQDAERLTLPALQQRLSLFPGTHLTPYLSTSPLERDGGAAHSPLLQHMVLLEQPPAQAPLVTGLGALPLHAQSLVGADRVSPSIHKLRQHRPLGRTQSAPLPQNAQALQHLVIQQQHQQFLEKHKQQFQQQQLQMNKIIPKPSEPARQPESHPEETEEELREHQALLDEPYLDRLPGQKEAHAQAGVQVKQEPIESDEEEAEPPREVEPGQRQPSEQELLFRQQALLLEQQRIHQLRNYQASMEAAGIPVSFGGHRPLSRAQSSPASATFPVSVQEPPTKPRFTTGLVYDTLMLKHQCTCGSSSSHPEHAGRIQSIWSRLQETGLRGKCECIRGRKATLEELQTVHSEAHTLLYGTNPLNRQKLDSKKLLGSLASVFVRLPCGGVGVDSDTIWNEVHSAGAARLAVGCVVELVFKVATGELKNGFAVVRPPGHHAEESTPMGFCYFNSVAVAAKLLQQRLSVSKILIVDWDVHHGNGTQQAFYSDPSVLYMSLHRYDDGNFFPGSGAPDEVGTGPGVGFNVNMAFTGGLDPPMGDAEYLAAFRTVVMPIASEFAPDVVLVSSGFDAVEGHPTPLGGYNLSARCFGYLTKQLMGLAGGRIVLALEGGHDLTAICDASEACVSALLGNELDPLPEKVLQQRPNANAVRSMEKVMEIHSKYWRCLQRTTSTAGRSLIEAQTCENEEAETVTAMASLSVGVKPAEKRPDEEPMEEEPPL
Sequence of Histone deacetylase 1 (Q13547 whole entry): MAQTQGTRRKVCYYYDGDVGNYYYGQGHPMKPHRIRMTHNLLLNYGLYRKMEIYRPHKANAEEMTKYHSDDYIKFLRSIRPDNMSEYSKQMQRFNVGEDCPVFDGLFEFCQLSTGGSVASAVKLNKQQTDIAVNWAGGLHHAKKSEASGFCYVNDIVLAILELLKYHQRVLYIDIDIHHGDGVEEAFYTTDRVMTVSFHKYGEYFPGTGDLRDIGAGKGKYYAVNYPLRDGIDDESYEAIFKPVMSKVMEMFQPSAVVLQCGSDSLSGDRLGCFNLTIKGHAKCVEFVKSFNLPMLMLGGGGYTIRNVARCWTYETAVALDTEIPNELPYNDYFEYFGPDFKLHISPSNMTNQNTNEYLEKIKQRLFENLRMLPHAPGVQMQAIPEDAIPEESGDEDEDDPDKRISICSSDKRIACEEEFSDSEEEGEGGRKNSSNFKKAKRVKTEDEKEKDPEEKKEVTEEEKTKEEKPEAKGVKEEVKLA

With `CCC(C)c1cccc(O)c(=O)c1` (stereo not given) the GI50 at 72 h [1] was > 100 µM, the GI50 [2] was 26.9 µM and the GI50 [3] was 0.59 µM. For the same molecule, the Ki [4] was > 2.5 µM, the Ki [5] was > 2.5 µM and the Ki [6] was 6.11 µM. The GI50 [7] was 104 µM, the Ki [8] was > 2.5 µM and the Ki [9] was 0.00227 µM. The t1/2 [10] was > 1 h, the Ki [11] was 0.22 nM and the GI50 [12] was 3.25 µM.

With `CC(C)(C)c1cccc(O)c(=O)c1` the GI50 at 72 h [1] was > 100 µM, the GI50 [2] was 62.6 µM and the GI50 [3] was 4.45 µM. For the same molecule, the Ratio Ki [13] was > 100, the Ki [4] was > 2.5 µM and the Ratio Ki [14] was > 100. The Ki [5] was > 2.5 µM, the Ratio Ki [15] was > 100 and the Ki [6] was 0.806 µM. For the same molecule, the Ratio Ki [16] was > 100, the GI50 [7] was 43 µM and the Ki [8] was > 2.5 µM. The Ki [9] was 0.0128 µM, the t1/2 [10] was > 1 h and the Ki [11] was 0.13 nM. For the same molecule, the Ratio Ki [17] was > 100 and the GI50 [12] was 13.1 µM.

Molecule `O=c1c(O)ccccc1-c1ccccc1` has a GI50 at 72 h [1] of 96.5 µM, a GI50 [2] of 15.2 µM and a GI50 [3] of 3.33 µM. For the same molecule, the Ki [4] was 0.527 µM, the Ki [5] was > 2.5 µM and the Ki [6] was > 20 µM. For the same molecule, the Ki [18] was 0.00053 µM, the half-life at 0.4 ug/mL [19] was 1.55 h and the GI50 [7] was 29.4 µM. For the same molecule, the Ki [8] was > 2.5 µM, the Ki [9] was 0.00109 µM and the t1/2 [10] was > 1 h. The Ki [11] was 0.26 nM and the GI50 [12] was 7.83 µM.

In the case of `O=c1cc(-c2ccccc2)cccc1O`, the GI50 at 72 h [1] is reported as > 100 µM, the GI50 [2] is reported as 53.4 µM and the GI50 [3] is reported as 0.67 µM. The Ki [4] was > 2.5 µM, the Ki [5] was > 2.5 µM and the Ki [6] was 10.9 µM. The GI50 [7] was 18.5 µM, the Ki [8] was > 2.5 µM and the Ki [9] was 0.00147 µM. The t1/2 [10] was > 1 h, the Ki [11] was 0.06 nM and the GI50 [12] was 4.14 µM.

For `COc1ccc(OC)c(-c2cccc(O)c(=O)c2)c1`, the GI50 at 72 h [1] was > 100 µM, the GI50 [2] was > 100 µM and the GI50 [3] was 5.89 µM. The Ratio Ki [13] was > 100, the Ki [4] was > 2.5 µM and the Ratio Ki [14] was > 100. The Ki [5] was > 2.5 µM, the Ratio Ki [15] was > 100 and the Ki [6] was 11.2 µM. The Ratio Ki [16] was > 100, the GI50 [7] was 34.8 µM and the Ki [8] was > 2.5 µM. For the same molecule, the Ki [9] was 0.266 µM, the t1/2 [10] was > 1 h and the Ki [11] was 0.51 nM. The Ratio Ki [17] was > 100 and the GI50 [12] was 17.1 µM.

With `O=C(CCCCCCC(=O)Nc1ccccc1)NO` [VORINOSTAT] the GI50 at 72 h [1] was 18.9 µM, the GI50 [2] was 2.5 µM and the GI50 [3] was 0.9 µM. It also gave a half-life at 0.4 ug/mL [19] of 0.467 h, a GI50 [7] of 5.56 µM and a GI50 [12] of 2.1 µM.

In the case of `COc1cccc(C(C)C)cc1=O`, the GI50 at 72 h [1] is reported as > 100 µM, the GI50 [2] is reported as > 100 µM and the GI50 [3] is reported as > 100 µM. The Ki [4] was > 2.5 µM, the Ki [5] was > 2.5 µM and the Ki [6] was 11.6 µM. The GI50 [7] was > 100 µM, the Ki [8] was > 2.5 µM and the Ki [9] was 0.00787 µM. For the same molecule, the t1/2 [10] was > 1 h, the Ki [11] was > 2500 nM and the GI50 [12] was > 100 µM.
